Reference: ChEMBL document CHEMBL1156692, “Synthesis of novel 7-benzylamino-2H-1,4-benzoxazin-3(4H)-ones as anticonvulsant agents” (Eur J Med Chem, 2008)

Key:
[1] = Neurotoxicity in ip dosed C57B/6 mouse after 30 mins by rotarod test; format: toxicity, organism-based; conditions: in vivo
Procedure, shortened: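 Minimal neurotoxicity in mice was scored on the rotarod, 30 min after i.p. administration. TD50 was reported in mg/kg with a range in parentheses.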

Mus musculus [2] = assay: Anticonvulsant activity in ip dosed C57B/6 mouse assessed as inhibition of maximal electroshock-induced seizures; format: functional; conditions: C57B/6, ip
Mus musculus [3] = species: Mus musculus; assay: Protective index, ratio of TD50 for C57B/6 mouse by rotarod test to ED50 for C57BL/6 mouse by MES test; format: functional
Mus musculus [4] = assay: Anticonvulsant activity in C57B/6 mouse assessed as inhibition of pentylenetetrazole-induced clonic seizures at 50 mg/kg, ip after 0.5 hrs relative to control; format: functional; set-up: scale not given: the % may be the effect or the level left; conditions: dose 100 mg/kg; route intraperitoneal; in the assay text read “100 mg/kg” for “50 mg/kg”
Procedure, shortened: (§1)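 Seizures in mice were induced by pentylenetetrazole 85 mg/kg in saline, s.c., 30 min after i.p. test agent. Animals were caged singly and watched for 30 min. Clonic and tonic seizures and deaths were counted.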

Mus musculus [5] = assay: Anticonvulsant activity in C57B/6 mouse assessed as inhibition of pentylenetetrazole-induced tonic seizures at 50 mg/kg, ip after 0.5 hrs relative to control; format: functional; set-up: scale not given: the % may be the effect or the level left; conditions: route intraperitoneal; procedure, shortened: as §1
Mus musculus [6] = assay: Anticonvulsant activity in C57B/6 mouse assessed as inhibition of isoniazid-induced clonic seizures at 50 mg/kg, ip after 0.5 hrs relative to control; format: functional; set-up: scale not given: the % may be the effect or the level left; conditions: route intraperitoneal
Procedure, shortened: (§2)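 Isoniazid-induced seizure model in mice. Isoniazid 250 mg/kg was given 30 min after i.p. test agent. Clonic seizures, tonic seizures and lethality were counted. Treated groups were compared with the control group.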

Mus musculus [7] = assay: Anticonvulsant activity in C57B/6 mouse assessed as inhibition of isoniazid-induced tonic seizures at 50 mg/kg, ip after 0.5 hrs relative to control; format: functional; set-up: scale not given: the % may be the effect or the level left; conditions: route intraperitoneal; procedure, shortened: as §2
Mus musculus [8] = assay: Toxicity in isoniazid-induced seizure C57B/6 mouse model assessed as lethality at 50 mg/kg, ip after 0.5 hrs relative to control; format: organism-based; set-up: dose 50 mg/kg, route intraperitoneal; conditions: in vivo
Procedure, shortened: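 Mice received the test agent i.p., then isoniazid 250 mg/kg 30 min later. Clonic seizures, tonic seizures and lethality were recorded, and treated groups were compared with a control group.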

Mus musculus [9] = assay: Anticonvulsant activity in C57B/6 mouse assessed as inhibition of strychnine-induced clonic seizures at 50 mg/kg, ip after 0.5 hrs relative to control; format: functional; set-up: scale not given: the % may be the effect or the level left; conditions: route intraperitoneal
Procedure, shortened: (§3)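 Strychnine chlorhydrate in saline (1.2 mg/kg) was injected s.c. into mice 30 min after i.p. test agent. Animals were caged singly and observed for 30 min. Seizure onset time, clonic and tonic seizure counts and lethality were recorded. Controls received vehicle only.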

Mus musculus [10] = assay: Anticonvulsant activity in C57B/6 mouse assessed as inhibition of strychnine-induced tonic seizures at 50 mg/kg, ip after 0.5 hrs relative to control; format: functional; set-up: scale not given: the % may be the effect or the level left; conditions: route intraperitoneal; procedure, shortened: as §3
Mus musculus [11] = assay: Toxicity in strychnine-induced seizure C57B/6 mouse model assessed as lethality at 50 mg/kg, ip after 0.5 hrs relative to control; format: organism-based; set-up: dose 50 mg/kg, route intraperitoneal; conditions: in vivo
Procedure, shortened: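 Test agent given i.p.; controls received vehicle only. After 30 min, strychnine chlorhydrate 1.2 mg/kg in saline was injected s.c. Mice were caged individually and observed 30 min, recording seizure onset time, clonic and tonic seizure numbers and lethality.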

O=C1COc2cc(NCc3ccccc3Cl)ccc2N1
TD50 at 0.5 h [1]: > 300 mg/kg

O=C1COc2ccccc2N1
ED50 (Mus musculus [2]): 300 mg/kg
TD50 at 0.5 h [1]: > 300 mg/kg

O=C1COc2cc(NCc3cccc(F)c3)ccc2N1
TD50 at 0.5 h [1]: 228 mg/kg

O=C1COc2cc(NCc3ccccc3)ccc2N1
TD50 at 0.5 h [1]: 182 mg/kg

O=C1COc2cc(NCc3ccc(F)cc3)ccc2N1
TD50 at 0.5 h [1]: 228 mg/kg

O=C1COc2cc(NCc3ccc(Br)cc3)ccc2N1
TD50 at 0.5 h [1]: > 300 mg/kg

Cc1ccc(CNc2ccc3c(c2)OCC(=O)N3)cc1
TD50 at 0.5 h [1]: > 300 mg/kg

O=C1COc2cc(NCc3ccccc3F)ccc2N1
TD50 at 0.5 h [1]: 183 mg/kg

O=C1COc2cc(NCc3ccc(Cl)cc3)ccc2N1
TD50 at 0.5 h [1]: > 300 mg/kg

CN(Cc1ccc(F)cc1)c1ccc2c(c1)OCC(=O)N2C
TD50 at 0.5 h [1]: > 300 mg/kg

O=C1COc2cc(NCc3ccc4c(c3)OCO4)ccc2N1
ED50 (Mus musculus [2]): 63.4 mg/kg
TD50 at 0.5 h [1]: > 300 mg/kg
Ratio (Mus musculus [3]): >4.7

CCOc1ccc(CNc2ccc3c(c2)OCC(=O)N3)cc1
TD50 at 0.5 h [1]: > 300 mg/kg

NC(=O)N1c2ccccc2C=Cc2ccccc21 [CARBAMAZEPINE]
ED50 (Mus musculus [2]): 9.2 mg/kg
TD50 at 0.5 h [1]: 74.4 mg/kg
Activity (Mus musculus [4]): 100%
Activity (Mus musculus [5]): 20%
Activity (Mus musculus [6]): 10%
Activity (Mus musculus [7]): 10%
Activity (Mus musculus [8]): 0%
Activity (Mus musculus [9]): 40%
Activity (Mus musculus [10]): 30%
Activity (Mus musculus [11]): 0%
